This note sets out measurements from ChEMBL document CHEMBL3091397, “Structural effects on persister control by brominated furanones” (Bioorg Med Chem Lett, 2013).

A word on the inhibition: it is the drop in the measured response relative to a control, in per cent.

Data set [1] relates to Vibrio harveyi. Description: Toxicity in Vibrio harveyi ATCC BAA-1118 assessed as effect on cell viability up to 60 ug/mL after 1.5 hrs by bioluminescence assay. In kind it is organism-based. Summed up: (§1)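 V. harveyi BB886 QS reporter was exposed to furanones at various concentrations in the bioluminescence assay. Viable cells were counted as CFU after treatment.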
The subject of data set [2] is Vibrio harveyi. Description: Inhibition of AHL-mediated quorum sensing in Vibrio harveyi ATCC BAA-1118 up to 60 ug/mL after 1.5 hrs by bioluminescence assay. The method in brief: (§2)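 V. harveyi BB886 reporter, which emits light in response to extracellular AHL, was incubated with or without furanone at various concentrations (Surette method, modified). Bioluminescence was normalized to viable CFU to give relative bioluminescence versus untreated.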

Data set [3] deals with Pseudomonas aeruginosa. Kind of data set: Antibacterial activity against Pseudomonas aeruginosa PAO1 assessed as viability of persister cells at 2 ug/mL after 2 hrs.
The subject of data set [4] is Vibrio harveyi. Description: Inhibition of AHL-mediated quorum sensing in Vibrio harveyi ATCC BAA-1118 after 1.5 hrs by bioluminescence assay. The method in brief: as §2
The subject of data set [5] is Vibrio harveyi. Description: Toxicity in Vibrio harveyi ATCC BAA-1118 assessed as effect on cell viability after 1.5 hrs by bioluminescence assay. The class given is organism-based. The method in brief:
as §1

In data set [6] the test system is Vibrio harveyi. Description: Inhibition of AHL-mediated quorum sensing in Vibrio harveyi ATCC BAA-1118 at 0.5 ug/mL after 1.5 hrs by bioluminescence assay relative to control. Summed up:
as §2

Data set [7] relates to Vibrio harveyi. Description: Toxicity in Vibrio harveyi ATCC BAA-1118 assessed as effect on cell viability up to 10 ug/mL after 1.5 hrs by bioluminescence assay. The class given is organism-based. The method in brief:
as §1

The test system of data set [8] is Pseudomonas aeruginosa. Kind of data set: Antibacterial activity against Pseudomonas aeruginosa PAO1 assessed as viability of persister cells at 2 ug/mL after 2 hrs. The class given is functional. The method in brief: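 Persisters isolated from P. aeruginosa PAO1 per an earlier protocol, exposed to furanone for 2 h. Viability was counted as CFU by plating on LB agar immediately after treatment.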

Data set [9] concerns Pseudomonas aeruginosa. Description: Potentiation of ciprofloxacin-induced antibacterial activity against Pseudomonas aeruginosa PAO1 assessed as persister cells at 2 ug/mL after 3.5 hrs. The class given is functional, organism-based. The method in brief: (§3)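 Isolated PAO1 persisters were given furanone at 2 µg/mL for 2 h. A portion of each sample then received 200 µg/mL ciprofloxacin for 3.5 h. Surviving persisters were counted as CFU.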

The test system of data set [10] is Vibrio harveyi. Description: Toxicity in Vibrio harveyi ATCC BAA-1118 assessed as effect on cell viability at 30 ug/mL after 1.5 hrs by bioluminescence assay. In kind it is organism-based. The method in brief: as §1
For data set [11], the system named is Vibrio harveyi. Kind of data set: Inhibition of AHL-mediated quorum sensing in Vibrio harveyi ATCC BAA-1118 at 10 ug/mL after 1.5 hrs by bioluminescence assay relative to control. Summed up: as §2
In data set [12] the test system is Vibrio harveyi. Kind of data set: Inhibition of AHL-mediated quorum sensing in Vibrio harveyi ATCC BAA-1118 at 30 ug/mL after 1.5 hrs by bioluminescence assay. The method in brief: as §2
Data set [13] relates to Pseudomonas aeruginosa. Description: Antibacterial activity against Pseudomonas aeruginosa PAO1 assessed as viability of persister cells at 200 ug/mL after 3.5 hrs. The class given is functional, organism-based. The method in brief: as §3
For data set [14], the system named is Pseudomonas aeruginosa. Description: Potentiation of ciprofloxacin-induced antibacterial activity against Pseudomonas aeruginosa PAO1 assessed as sensitive persister cells at 2 ug/mL after 3.5 hrs. The class given is functional. The method in brief: as §3

Activity calls are given as the source filed them. No cut-off for these calls is given here.

On to `COC1=CC(=O)OC1`, for which, in data set [1], the Activity entry is given as “Non-toxic”. Also, in [2], the inhibition entry is “inactive”. Also, the result in data set [3] was inactive.

Consider `CC1=CC(=O)OC1=O`, for which, in data set [4], the inhibition result is “inactive”. The result in data set [3] was inactive. In addition, the Activity result in [5] is given as “Non-toxic”.

As to `CC1=C(Br)C(Br)(C(Br)Br)OC1=O` (stereo unspecified), in data set [4], the inhibition result is “inactive”. Also, the outcome in [3] was Active. Besides, the Activity entry in [5] was “Non-toxic”.

As for `O=C1OC(=C(Br)Br)C=C1C(Br)Br`, the result in data set [3] was Active. Further, in data set [5], the Activity entry is given as “Non-toxic”. In addition, the inhibition in data set [6] turned out to be 55.9%.

Consider `CC1=CC(=C(Br)Br)OC1=O`, for which the Activity result is “Non-toxic” in data set [7] and “Toxic” in data set [10]. In [8], the result was inactive. In addition, the inhibition result in data set [4] is “Dose-dependent effect”; in [11], 100%. In addition, the outcome in [9] was Active. In addition, the inhibition entry in data set [12] was “Active”.

For `O=C(O)c1cn(C2CC2)c2cc(N3CCNCC3)c(F)cc2c1=O`, the outcome in [13] was inactive.

`O=C1O/C(=C\Br)C(Br)=C1CBr`: the inhibition entry in [4] is “Active”. Further, the outcome in data set [3] was Active. In addition, in data set [5], the Activity result is given as “Non-toxic”.

Regarding `O=C1OC(=C(Br)Br)C=C1CBr`, the outcome in data set [8] was inactive. In addition, the Activity entry in data set [5] was “Non-toxic”. The result in data set [9] was Active. In addition, the inhibition in data set [6] was 91.2%.

With `CC1=C(Br)C(C(Br)Br)OC1=O` (stereo unspecified), the Activity is given as 64.6% in data set [8], 99.99% in data set [14] and “Non-toxic” in data set [5]. Further, the inhibition result in data set [4] is “inactive”.
